Test results taken from ChEMBL document CHEMBL1156002, “Synthesis, Raman, FT-IR, NMR spectroscopic characterization, antimicrobial activity, cytotoxicity and DNA binding of new mixed aza-oxo-thia macrocyclic compounds” (2009).

Experiments:
Escherichia coli [1] = test: Antibacterial activity against Escherichia coli ATCC 11230 at 10 ug after 24 hrs by agar disk diffusion assay; format: functional; settings: ATCC 11230, 24 h, read-out: IZ
Outline: (§1)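 Disk diffusion with sterile 6 mm discs loaded with DMSO solutions of the test agents and placed on inoculated agar. Bacteria were pre-grown in Nutrient Broth at 30 °C for 24 h, and plates were incubated at 35 °C for 24 h. Each plate carried a reference antibiotic disc matched to the organism, and a DMSO-only solvent control was run.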

Staphylococcus aureus [2] = test: Antibacterial activity against Staphylococcus aureus ATCC 6538 at 10 ug after 24 hrs by agar disk diffusion assay; format: functional; settings: ATCC 6538, 24 h, read-out: IZ
Outline: (§2)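 Sterile 6 mm paper discs were loaded with ligand solution freshly prepared in DMSO and placed on inoculated agar. The inoculum came from broth cultures: bacteria in Nutrient Broth at 30 °C for 24 h, yeasts in Malt Extract Broth for 48 h. Plates were incubated at 35 °C for 24 h (bacteria) or 25 °C for 72 h (yeasts). A DMSO solvent control and a reference antibiotic disc were included on each plate.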

Klebsiella pneumoniae [3] = test: Antibacterial activity against Klebsiella pneumoniae UC57 at 10 ug after 24 hrs by agar disk diffusion assay; format: functional; settings: UC57, 24 h, read-out: IZ; outline: as §1
Bacillus cereus [4] = test: Antibacterial activity against Bacillus cereus ATCC 7064 at 10 ug after 24 hrs by agar disk diffusion assay; format: functional; settings: ATCC 7064, 24 h, read-out: IZ; outline: as §1
Micrococcus luteus [5] = test: Antibacterial activity against Micrococcus luteus La 2971 at 10 ug after 24 hrs by agar disk diffusion assay; format: functional; settings: La 2971, 24 h, read-out: IZ; outline: as §1
Proteus vulgaris [6] = test: Antibacterial activity against Proteus vulgaris ATCC 8427 at 10 ug after 24 hrs by agar disk diffusion assay; format: functional; settings: ATCC 8427, 24 h, read-out: IZ; outline: as §1
[7] = tested on: Mycolicibacterium smegmatis; test: Antibacterial activity against Mycobacterium smegmatis CCM 2067 at 10 ug after 24 hrs by agar disk diffusion assay; format: functional; settings: CCM 2067, 24 h, read-out: IZ; outline: as §1
Listeria monocytogenes [8] = test: Antibacterial activity against Listeria monocytogenes ATCC 15313 at 10 ug after 24 hrs by agar disk diffusion assay; format: functional; settings: ATCC 15313, 24 h, read-out: IZ; outline: as §1
Pseudomonas aeruginosa [9] = test: Antibacterial activity against Pseudomonas aeruginosa ATCC 27853 at 10 ug after 24 hrs by agar disk diffusion assay; format: functional; settings: ATCC 27853, 24 h, read-out: IZ; outline: as §1
Escherichia coli [10] = test: Antibacterial activity against Escherichia coli ATCC 11230 at 10 IU after 24 hrs by agar disk diffusion assay; format: functional; outline: as §1
Staphylococcus aureus [11] = test: Antibacterial activity against Staphylococcus aureus ATCC 6538 at 10 IU after 24 hrs by agar disk diffusion assay; format: functional; outline: as §1
Klebsiella pneumoniae [12] = test: Antibacterial activity against Klebsiella pneumoniae UC57 at 10 IU after 24 hrs by agar disk diffusion assay; format: functional; outline: as §1
Bacillus cereus [13] = test: Antibacterial activity against Bacillus cereus ATCC 7064 at 10 IU after 24 hrs by agar disk diffusion assay; format: functional; outline: as §1
Micrococcus luteus [14] = test: Antibacterial activity against Micrococcus luteus La 2971 at 10 IU after 24 hrs by agar disk diffusion assay; format: functional; outline: as §1
Proteus vulgaris [15] = test: Antibacterial activity against Proteus vulgaris ATCC 8427 at 10 IU after 24 hrs by agar disk diffusion assay; format: functional; outline: as §1
[16] = tested on: Mycolicibacterium smegmatis; test: Antibacterial activity against Mycobacterium smegmatis CCM 2067 at 10 IU after 24 hrs by agar disk diffusion assay; format: functional; outline: as §1
Listeria monocytogenes [17] = test: Antibacterial activity against Listeria monocytogenes ATCC 15313 at 10 IU after 24 hrs by agar disk diffusion assay; format: functional; outline: as §1
Pseudomonas aeruginosa [18] = test: Antibacterial activity against Pseudomonas aeruginosa ATCC 27853 at 10 IU after 24 hrs by agar disk diffusion assay; format: functional; outline: as §1
Kluyveromyces marxianus [19] = test: Antifungal activity against Kluyveromyces fragilis NRRL 2415 at 100 ug after 72 hrs by agar disk diffusion assay; format: functional, organism-based
Outline: (§3)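 Yeasts were pre-grown in Malt Extract Broth for 48 h. Sterile 6 mm discs loaded with compound solutions freshly made in DMSO were placed on inoculated agar and incubated at 25 °C for 72 h. The medium was supplemented with DMSO as a solvent control, and an appropriate reference antifungal disc was added to each plate.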

Rhodotorula mucilaginosa [20] = test: Antifungal activity against Rhodotorula rubra DSM 70403 at 100 ug after 72 hrs by agar disk diffusion assay; format: functional, organism-based; outline: as §3
[21] = tested on: Hanseniaspora guilliermondii; test: Antifungal activity against Hanseniaspora guilliermondii DSM 3432 at 100 ug after 72 hrs by agar disk diffusion assay; format: functional, organism-based; outline: as §3
Debaryomyces hansenii [22] = test: Antifungal activity against Debaryomyces hansenii DSM 70238 at 100 ug after 72 hrs by agar disk diffusion assay; format: functional, organism-based; outline: as §3
Kluyveromyces marxianus [23] = test: Antifungal activity against Kluyveromyces fragilis NRRL 2415 after 24 hrs by broth micro dilution method; format: functional
Outline: (§4)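 Broth microdilution was run in cation-adjusted Mueller Hinton Broth. Compounds were dissolved in DMSO at 2 mg mL^-1 and serially diluted two-fold. Yeast precultures were grown in Malt Extract Broth for 48 h. The final inoculum was about 10⁶ cfu mL^-1, and plates were incubated at 37 °C for 24 h. The MIC was read from this series.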

Rhodotorula mucilaginosa [24] = test: Antifungal activity against Rhodotorula rubra DSM 70403 after 24 hrs by broth micro dilution method; format: functional; outline: as §4
Candida albicans = test: Antifungal activity against Candida albicans ATCC 10231 after 24 hrs by broth micro dilution method; format: functional; outline: as §4
[25] = tested on: Hanseniaspora guilliermondii; test: Antifungal activity against Hanseniaspora guilliermondii DSM 3432 after 24 hrs by broth micro dilution method; format: functional; outline: as §4
Debaryomyces hansenii [26] = test: Antifungal activity against Debaryomyces hansenii DSM 70238 after 24 hrs by broth micro dilution method; format: functional; outline: as §4
Escherichia coli [27] = test: Antibacterial activity against Escherichia coli ATCC 11230 at 30 ug after 24 hrs by agar disk diffusion assay; format: functional; settings: ATCC 11230, 24 h, read-out: IZ
Outline: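 Bacteria pre-grown in Nutrient Broth at 30 °C for 24 h. Sterile 6 mm discs loaded with compound solutions freshly made in DMSO were placed on inoculated agar and incubated at 35 °C for 24 h. The medium was supplemented with DMSO as a solvent control, and an appropriate reference antibiotic disc was added to each plate.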

Staphylococcus aureus [28] = test: Antibacterial activity against Staphylococcus aureus ATCC 6538 at 30 ug after 24 hrs by agar disk diffusion assay; format: functional; settings: ATCC 6538, 24 h, read-out: IZ; outline: as §2
Klebsiella pneumoniae [29] = test: Antibacterial activity against Klebsiella pneumoniae UC57 at 30 ug after 24 hrs by agar disk diffusion assay; format: functional; settings: UC57, 24 h, read-out: IZ; outline: as §1
Bacillus cereus [30] = test: Antibacterial activity against Bacillus cereus ATCC 7064 at 30 ug after 24 hrs by agar disk diffusion assay; format: functional; settings: ATCC 7064, 24 h, read-out: IZ; outline: as §1
Micrococcus luteus [31] = test: Antibacterial activity against Micrococcus luteus La 2971 at 30 ug after 24 hrs by agar disk diffusion assay; format: functional; settings: La 2971, 24 h, read-out: IZ; outline: as §1
Proteus vulgaris [32] = test: Antibacterial activity against Proteus vulgaris ATCC 8427 at 30 ug after 24 hrs by agar disk diffusion assay; format: functional; settings: ATCC 8427, 24 h, read-out: IZ; outline: as §1
[33] = tested on: Mycolicibacterium smegmatis; test: Antibacterial activity against Mycobacterium smegmatis CCM 2067 at 30 ug after 24 hrs by agar disk diffusion assay; format: functional; settings: CCM 2067, 24 h, read-out: IZ; outline: as §1
Listeria monocytogenes [34] = test: Antibacterial activity against Listeria monocytogenes ATCC 15313 at 30 ug after 24 hrs by agar disk diffusion assay; format: functional; settings: ATCC 15313, 24 h, read-out: IZ; outline: as §1
Pseudomonas aeruginosa [35] = test: Antibacterial activity against Pseudomonas aeruginosa ATCC 27853 at 30 ug after 24 hrs by agar disk diffusion assay; format: functional; settings: ATCC 27853, 24 h, read-out: IZ; outline: as §1
Micrococcus luteus [36] = test: Antibacterial activity against Micrococcus luteus La 2971 at 5 ug after 24 hrs by agar disk diffusion assay; format: functional; settings: La 2971, 24 h, read-out: IZ; outline: as §1
Proteus vulgaris [37] = test: Antibacterial activity against Proteus vulgaris ATCC 8427 at 5 ug after 24 hrs by agar disk diffusion assay; format: functional; settings: ATCC 8427, 24 h, read-out: IZ; outline: as §1
[38] = tested on: Mycolicibacterium smegmatis; test: Antibacterial activity against Mycobacterium smegmatis CCM 2067 at 5 ug after 24 hrs by agar disk diffusion assay; format: functional; settings: CCM 2067, 24 h, read-out: IZ; outline: as §1
Listeria monocytogenes [39] = test: Antibacterial activity against Listeria monocytogenes ATCC 15313 at 5 ug after 24 hrs by agar disk diffusion assay; format: functional; settings: ATCC 15313, 24 h, read-out: IZ; outline: as §1
Pseudomonas aeruginosa [40] = test: Antibacterial activity against Pseudomonas aeruginosa ATCC 27853 at 5 ug after 24 hrs by agar disk diffusion assay; format: functional; settings: ATCC 27853, 24 h, read-out: IZ; outline: as §1
Escherichia coli [41] = test: Antibacterial activity against Escherichia coli ATCC 11230 at 5 ug after 24 hrs by agar disk diffusion assay; format: functional; settings: ATCC 11230, 24 h, read-out: IZ; outline: as §1
Staphylococcus aureus [42] = test: Antibacterial activity against Staphylococcus aureus ATCC 6538 at 5 ug after 24 hrs by agar disk diffusion assay; format: functional; settings: ATCC 6538, 24 h, read-out: IZ; outline: as §2
Klebsiella pneumoniae [43] = test: Antibacterial activity against Klebsiella pneumoniae UC57 at 5 ug after 24 hrs by agar disk diffusion assay; format: functional; settings: UC57, 24 h, read-out: IZ; outline: as §1
Bacillus cereus [44] = test: Antibacterial activity against Bacillus cereus ATCC 7064 at 5 ug after 24 hrs by agar disk diffusion assay; format: functional; settings: ATCC 7064, 24 h, read-out: IZ; outline: as §1

CC1(C)S[C@@H]2[C@H](NC(=O)[C@H](N)c3ccccc3)C(=O)N2[C@H]1C(=O)O [AMPICILLIN]
zone of inhibition at 10 µg/disc (Escherichia coli [1]): 12 mm
zone of inhibition at 10 µg/disc (Staphylococcus aureus [2]): 16 mm
zone of inhibition at 10 µg/disc (Klebsiella pneumoniae [3]): 14 mm
zone of inhibition at 10 µg/disc (Bacillus cereus [4]): 10 mm
zone of inhibition at 10 µg/disc (Micrococcus luteus [5]): 16 mm
zone of inhibition at 10 µg/disc (Proteus vulgaris [6]): 12 mm
zone of inhibition at 10 µg/disc [7]: 21 mm
zone of inhibition at 10 µg/disc (Listeria monocytogenes [8]): 12 mm
zone of inhibition at 10 µg/disc (Pseudomonas aeruginosa [9]): 32 mm

CC1(C)S[C@@H]2[C@H](NC(=O)Cc3ccccc3)C(=O)N2[C@H]1C(=O)O [PENICILLIN G]
inhibition zone (IZ) (Escherichia coli [10]): 18 mm
inhibition zone (IZ) (Staphylococcus aureus [11]): 13 mm
inhibition zone (IZ) (Klebsiella pneumoniae [12]): 18 mm
inhibition zone (IZ) (Bacillus cereus [13]): 8 mm
inhibition zone (IZ) (Micrococcus luteus [14]): 10 mm
inhibition zone (IZ) (Proteus vulgaris [15]): 14 mm
inhibition zone (IZ) [16]: 15 mm
inhibition zone (IZ) (Listeria monocytogenes [17]): 10 mm
inhibition zone (IZ) (Pseudomonas aeruginosa [18]): 36 mm

NYSTATIN
inhibition zone (IZ) (Kluyveromyces marxianus [19]): 20 mm
inhibition zone (IZ) (Rhodotorula mucilaginosa [20]): 18 mm
inhibition zone (IZ) [21]: 21 mm
inhibition zone (IZ) (Debaryomyces hansenii [22]): 16 mm
MIC (Kluyveromyces marxianus [23]): 6.25 µg/mL
MIC (Rhodotorula mucilaginosa [24]): 6.25 µg/mL
MIC (Candida albicans): 3.12 µg/mL
MIC [25]: 3.12 µg/mL
MIC (Debaryomyces hansenii [26]): 12.5 µg/mL

CO/N=C(\C(=O)N[C@@H]1C(=O)N2C(C(=O)O)=C(COC(C)=O)CS[C@H]12)c1csc(N)n1 [CEFOTAXIME]
zone of inhibition at 30 µg/disc (Escherichia coli [27]): 10 mm
zone of inhibition at 30 µg/disc (Staphylococcus aureus [28]): 12 mm
zone of inhibition at 30 µg/disc (Klebsiella pneumoniae [29]): 13 mm
zone of inhibition at 30 µg/disc (Bacillus cereus [30]): 54 mm
zone of inhibition at 30 µg/disc (Micrococcus luteus [31]): 18 mm
zone of inhibition at 30 µg/disc (Proteus vulgaris [32]): 14 mm
zone of inhibition at 30 µg/disc [33]: 11 mm
zone of inhibition at 30 µg/disc (Listeria monocytogenes [34]): 16 mm
zone of inhibition at 30 µg/disc (Pseudomonas aeruginosa [35]): 32 mm

CC1COc2c(N3CCN(C)CC3)c(F)cc3c(=O)c(C(=O)O)cn1c23 (stereo not given) [OFLOXACIN]
zone of inhibition at 5 µg/disc (Micrococcus luteus [36]): 28 mm
zone of inhibition at 5 µg/disc (Proteus vulgaris [37]): 30 mm
zone of inhibition at 5 µg/disc [38]: 32 mm
zone of inhibition at 5 µg/disc (Listeria monocytogenes [39]): 30 mm
zone of inhibition at 5 µg/disc (Pseudomonas aeruginosa [40]): 28 mm
zone of inhibition at 5 µg/disc (Escherichia coli [41]): 30 mm
zone of inhibition at 5 µg/disc (Staphylococcus aureus [42]): 24 mm
zone of inhibition at 5 µg/disc (Klebsiella pneumoniae [43]): 28 mm
zone of inhibition at 5 µg/disc (Bacillus cereus [44]): 44 mm
